Screening results from PubChem BioAssay.
An excerpt weighted towards active compounds, which were near 2.9% of everything screened.
SENP8 block-1 – human SENP8 protease inhibitors, primary screen, biochemical, fluorescence, Nedd8 protein substrate, uHTS | 360,000 tested, 0.64% active | Sentrin-specific protease 8 (Homo sapiens), Q96LD8 | inhibition, % at 20 µM | recombinant SENP8; in the data active = inhibition mostly above about 40%, no sharp cut-off; inactive = mostly below about 27%
SENP6 block – SENP6 protease inhibitors, primary screen, biochemical, luminescence, uHTS. AID 2599, 2010. 330,000 tested, 1.8% active. Recombinant SENP6 catalytic domain, aminoluciferin luminescence. inhibition, % at 10 µM. Sentrin-specific protease 6 (Homo sapiens), Q9GZR1;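 active = inhibition above about 50% at the single tested dose, limit read from the data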;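 note: plate controls were DMSO wells with enzyme for no effect and DMSO wells lacking enzyme for full effect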
Target sequence (Q9GZR1 628-1112 limits assumed): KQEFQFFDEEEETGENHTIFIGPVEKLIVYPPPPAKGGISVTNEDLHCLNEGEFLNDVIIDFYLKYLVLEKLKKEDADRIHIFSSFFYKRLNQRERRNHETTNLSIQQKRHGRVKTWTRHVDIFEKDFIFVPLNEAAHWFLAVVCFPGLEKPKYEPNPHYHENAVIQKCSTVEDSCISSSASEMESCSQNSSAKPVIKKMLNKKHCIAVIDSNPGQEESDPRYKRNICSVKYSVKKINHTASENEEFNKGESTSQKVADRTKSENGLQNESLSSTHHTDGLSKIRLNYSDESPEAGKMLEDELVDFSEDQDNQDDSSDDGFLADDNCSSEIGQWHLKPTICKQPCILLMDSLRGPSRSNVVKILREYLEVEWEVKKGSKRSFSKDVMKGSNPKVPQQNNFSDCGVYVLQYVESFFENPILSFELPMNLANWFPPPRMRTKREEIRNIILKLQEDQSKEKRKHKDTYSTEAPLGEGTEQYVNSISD
Apaf-1 inh – inhibitors of human Apaf-1 apoptosome, primary screen, biochemical, DEVD-Rh110 fluorescence, uHTS; reconstituted apoptosome caspase-3 activity; inhibition, % at 20 µM; 330,000 tested, 0.71% active; AID 489030, 2010; active = inhibition of at least 40% at 20 µM;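 note: plate controls were DMSO wells for no effect and DEVD-CHO caspase inhibitor wells for full effect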
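Assay system: Apoptosome proteins | Medium: pH 7.5 Hepes buffer with CHAPS, BSA, DTT | Also added: Cytochrome c and DEVD-Rh110 substrate | Times: 30 min plus 50 min, RT | Detection: Rhodamine 110 fluorescence at Ex 480/Em 540 nm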
SENP7 inh – SENP7 protease inhibitors, primary screen, biochemical, luminescence, uHTS; inhibition, % at 5 µM; 330,000 tested, 1.5% active; recombinant SENP7, Z-RLRGG-aminoluciferin luminescence, 40 min;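 active = inhibition above about 50% at the single test dose, limit read from the data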;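 note: plate controls were DMSO with enzyme for no effect and no enzyme buffer wells for full effect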
SENP1 inh – human SENP1 catalytic domain inhibitors, primary screen, biochemical, FRET, uHTS; Sentrin-specific protease 1 (Homo sapiens), Q9P0U3; recombinant SENP1 catalytic domain, CyPet-SUMO1-YPet FRET cleavage; inhibition, % at 10 µM; 360,000 tested, 0.21% active; AID 624204, 2012;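 active = inhibition at least 30% at 10 µM, raw YFP signal under a set limit, fluorescence ratio 0.5 to 1.5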;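 note: 0% = enzyme with DMSO and 100% = no enzyme wells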
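material = recombinant human SENP1 catalytic domain, His6-tagged | quantity = 20 pM enzyme | reagent = 25 nM SUMO1 FRET substrate | compound dosing = 10 µM single point, 0.5% DMSO | timing = 50 min enzyme reaction, room temperature, light-protected | detection = FRET, CFP and YFP emission | control set = no-enzyme low, enzyme-DMSO high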
SENP8 block-2 – SENP8 protease inhibitors, primary screen, biochemical, luminescence; AID 2540, 2010; 330,000 tested, 1.2% active; Sentrin-specific protease 8 (Homo sapiens), Q96LD8; inhibition, % at 10 µM; purified SENP8, Z-RLRGG-aminoluciferin cleavage; in the data active = inhibition above about 50%
Apaf-1 inh conf2 – Apaf-1 inhibitors, single-dose retest, confirmation, biochemical, fluorescence, DEVD-Rh110, 20 µM; shares compounds with Apaf-1 inh; reconstituted apoptosome, caspase-3 DEVD-Rh110 fluorescence; inhibition, % at 20 µM; 1,800 tested, 25% active;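 active = mean inhibition of at least 40% at 20 µM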;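 note: plate controls were DMSO wells for no effect and DEVD-CHO caspase inhibitor control wells for full effect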
Rh110 interf inh – Rh110 fluorescence interference by putative Apaf-1 inhibitors, confirmation, artefact control for Apaf-1 inhibitor project, biochemical, 20 µM | activation (fluorescence interference), % at 20 µM | AID 504615, 2011 | quenched caspase reaction | shares compounds with Apaf-1 inh | 1,800 tested, under 10 active;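 active = signal rise of 40% or more at 20 µM, treated as a fluorescence artifact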
Apaf1 inh interf – fluorescence interference of Apaf-1 inhibitor hits, dose response, artefact control for Apaf-1 inhibitor project | shares compounds with Apaf-1 inh | fluorescence interference counterscreen, Apaf-1 assay format | IC50, µM | 460 tested, under 10 active | AID 588538, 2011; call rule not given here
* hit, by the source's call; . = no result shown.

SMILES | SENP8 block-1 | SENP6 block | Apaf-1 inh | SENP7 inh | SENP1 inh | SENP8 block-2 | Apaf-1 inh conf2 | Rh110 interf inh | Apaf1 inh interf
CCOC(=O)CSc1ccc(-c2nc3cc(C)c(C)cc3[nH]2)cn1 | -356 | -23 | 15 | -17 | -18 | -10 | . | . | .
Cc1ccc(C(=O)NCC(=O)N2CCCCCCC2)cc1 | 1 | -7 | 61* | 21 | -2 | -6 | 38 | 5 | .
O=C(COC(=O)Cc1c(Cl)cccc1Cl)NCc1ccccc1 | 10 | . | . | . | 2 | . | . | . | .
COc1cc2c(cc1OC)C1=C(C#N)CC/C(=N\S(=O)(=O)c3ccccc3)N1CC2 | -93 | -2 | 20 | 6 | -13 | -17 | . | . | .
CC1(c2ccccc2)C(C#N)C(=O)NC(=O)C1C#N (stereo unspecified) | 17 | . | . | . | 1 | . | . | . | .
CN(C)c1ncnc2c1ncn2[C@H]1CN(Cc2ccc3c(c2)OCO3)C[C@@H](CO)O1 | 11 | . | . | . | 0 | . | . | . | .
OCCN1CCN(CC/C=C2/c3ccccc3Sc3ccc(C(F)(F)F)cc32)CC1 | 5 | -16 | 58* | -6 | 1 | -16 | 11 | 2 | .
Oc1ccc(/C=N/Nc2cc(N3CCCC3)nc(N3CCCC3)n2)cc1O | -127 | 33 | 60* | 6 | -29 | 8 | 89* | 3 | >100
CCOC(=O)[C@]12CCC=C1N(Cc1ccc3c(c1)OCO3)C(=O)[C@H](CC(=O)NCc1cccc(C(F)(F)F)c1)C2 | 3 | . | . | . | -1 | . | . | . | .
C/C(=N\Nc1ccccn1)c1ccc(OC(F)F)cc1 | 10 | -5 | 6 | -7 | 2 | -12 | . | . | .
C#CCOCCOCCOCCNc1nc(N2CCN(C(=O)CCCCCCCCCCNC(=O)Cn3cc(C[C@@H](C)O)nn3)CC2)nc(N2CCN(C(=O)CCCCCCCCCCNC(=O)[C@@H](CCC(=O)O)n3cc(CCCCCN)nn3)CC2)n1 | 20 | -5 | 52* | 4 | 1 | 6 | 13 | 10 | .
Oc1c(Br)cc(C=Nc2ccc3nc(-c4ccccc4)[nH]c3c2)c(O)c1Br | . | -24 | 65* | 9 | . | 29 | 38 | 1 | .
O=c1[nH]c(CN2CCc3ccccc3C2)nc2ccccc12 | -14 | 48 | 65* | 18 | -32 | 18 | 14 | 0 | .
O=C1C(NS(=O)(=O)c2ccc(Cl)cc2)=C(N2CCCCC2)C(=O)c2ccccc21 | 46* | 49 | 72* | 33 | 0 | 9 | 42* | 7 | >100
O=C(Nc1nccs1)c1ncc(Cl)c(Cl)c1Cl | 11 | 11 | 7 | 4 | 0 | 7 | . | . | .
